# Assay results as given in ChEMBL document CHEMBL1671632, “Genetic basis of multidrug resistance in Acinetobacter baumannii clinical isolates at a tertiary medical center in Pennsylvania” (2008).
# Assays:
# Acinetobacter baumannii [1] = assay: Antimicrobial activity against multidrug-resistant Acinetobacter baumannii assessed as resistant isolates by disk diffusion method; format: functional
# How it was run: (§1)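 Standard disk diffusion was done on Mueller-Hinton agar with ampicillin-sulbactam, ceftazidime, cefepime, meropenem, tobramycin, gentamicin, ciprofloxacin and tetracycline. Isolates were called susceptible or resistant using CLSI breakpoints.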
# Acinetobacter baumannii [2] = assay: Antimicrobial activity against multidrug-resistant Acinetobacter baumannii expressing armA gene by Etest method; format: functional
# Acinetobacter baumannii [3] = assay: Antimicrobial activity against multidrug-resistant Acinetobacter baumannii by Etest method; format: functional
# Acinetobacter baumannii [4] = assay: Antimicrobial activity against multidrug-resistant Acinetobacter baumannii expressing aac(6')-1b gene by Etest method; format: functional
# Acinetobacter baumannii [5] = assay: Antimicrobial activity against multidrug-resistant Acinetobacter baumannii expressing aph(3')-Vla gene by Etest method; format: functional
# Acinetobacter baumannii [6] = assay: Antimicrobial activity against multidrug-resistant Acinetobacter baumannii assessed as resistant isolates by disk diffusion method in presence of beta-lactamase inhibitor Sulbactam; format: functional; how it was run: as §1
# Acinetobacter baumannii [7] = assay: Antimicrobial activity against multidrug-resistant Acinetobacter baumannii expressing armA and bla oxa-23 gene assessed as resistant isolates by disk diffusion method; format: functional; how it was run: as §1
# Acinetobacter baumannii [8] = assay: Antimicrobial activity against Acinetobacter baumannii AB017 transformant harboring bla-OXA-23 gene by Etest method; format: functional
# Acinetobacter baumannii [9] = assay: Antimicrobial activity against Acinetobacter baumannii HE130 lacking bla-OXA-23 gene by Etest method
# Acinetobacter baumannii [10] = assay: Antimicrobial activity against Acinetobacter baumannii AB026 transformant harboring bla-OXA-23 gene by Etest method; format: functional
compound,measurement,setting,value
CC(C)(O/N=C(\C(=O)N[C@@H]1C(=O)N2C(C(=O)[O-])=C(C[n+]3ccccc3)CS[C@H]12)c1csc(N)n1)C(=O)O [CEFTAZIDIME],Activity,Acinetobacter baumannii [1],87.8%
CO/N=C(\C(=O)N[C@@H]1C(=O)N2C(C(=O)[O-])=C(C[N+]3(C)CCCC3)CS[C@H]12)c1csc(N)n1 [CEFEPIME],Activity,Acinetobacter baumannii [1],79.6%
NCC[C@H](O)C(=O)N[C@@H]1C[C@H](N)[C@@H](O[C@H]2O[C@H](CN)[C@@H](O)[C@H](O)[C@H]2O)[C@H](O)[C@H]1O[C@H]1O[C@H](CO)[C@@H](O)[C@H](N)[C@H]1O [AMIKACIN],Activity,Acinetobacter baumannii [1],36.7%
same,MIC,Acinetobacter baumannii [2],> 256 µg/mL
same,MIC,Acinetobacter baumannii [3],128 µg/mL
same,MIC,Acinetobacter baumannii [4],2 µg/mL
same,MIC,Acinetobacter baumannii [5],12 µg/mL
CC1(C)S[C@@H]2[C@H](NC(=O)[C@H](N)c3ccccc3)C(=O)N2[C@H]1C(=O)O [AMPICILLIN],Activity,Acinetobacter baumannii [6],40.8%
C[C@@H](O)[C@H]1C(=O)N2C(C(=O)O)=C(SCCNC=N)C[C@H]12 [IMIPENEM ANHYDROUS],Activity,Acinetobacter baumannii [7],18.4%
same,MIC,Acinetobacter baumannii [8],4 µg/mL
same,MIC,Acinetobacter baumannii [9],0.5 µg/mL
CN(C)[C@@H]1C(O)=C(C(N)=O)C(=O)[C@@]2(O)C(O)=C3C(=O)c4c(O)cccc4[C@@](C)(O)[C@H]3C[C@@H]12 [TETRACYCLINE],Activity,Acinetobacter baumannii [1],79.6%
NC[C@H]1O[C@H](O[C@H]2[C@H](O)[C@@H](O[C@H]3O[C@H](CO)[C@@H](O)[C@H](N)[C@H]3O)[C@H](N)C[C@@H]2N)[C@H](N)C[C@@H]1O [TOBRAMYCIN],Activity,Acinetobacter baumannii [1],61.2%
C[C@@H](O)[C@H]1C(=O)N2C(C(=O)O)=C(S[C@@H]3CN[C@H](C(=O)N(C)C)C3)[C@H](C)[C@H]12 [MEROPENEM],Activity,Acinetobacter baumannii [1],22.4%
same,MIC,Acinetobacter baumannii [10],6 µg/mL
same,MIC,Acinetobacter baumannii [9],0.125 µg/mL
GENTAMICIN,Percent resistant isolates,Acinetobacter baumannii [1],77.6%
O=C(O)c1cn(C2CC2)c2cc(N3CCNCC3)c(F)cc2c1=O [CIPROFLOXACIN],Activity,Acinetobacter baumannii [1],95.9%
